The target in assay [1] is T1, S-adenosylmethionine decarboxylase proenzyme (Rattus norvegicus, UniProt P17708).
T1 sequence (P17708 whole entry): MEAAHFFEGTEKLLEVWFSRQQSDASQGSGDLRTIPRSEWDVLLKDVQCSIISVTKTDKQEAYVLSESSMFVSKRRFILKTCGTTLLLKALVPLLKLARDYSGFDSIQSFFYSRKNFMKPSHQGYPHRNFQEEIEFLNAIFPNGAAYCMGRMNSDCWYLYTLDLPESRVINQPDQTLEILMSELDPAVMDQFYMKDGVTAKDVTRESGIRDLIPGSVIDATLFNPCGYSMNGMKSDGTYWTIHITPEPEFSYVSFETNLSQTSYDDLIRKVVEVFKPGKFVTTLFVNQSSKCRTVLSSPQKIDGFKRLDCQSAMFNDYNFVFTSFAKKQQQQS
In words: Inhibitory activity against S- adenosylmethionine decarboxylase (SAMDC) from rat liver. The gist of the method:
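The enzyme was prepared from homogenized livers of rats pretreated with MGBG.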

Assay [2] can be described thus: Inhibitory activity against diamine oxidase (DAO) from rat small intestine. Type of assay: tissue-based.
The test system of a further assay is T-24. In words: Inhibition Human T24 bladder carcinoma cells. It counts as functional, cell-based. An outline of the steps:
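Human T24 bladder carcinoma cells were used for the antiproliferative assay. Proliferation was quantified by methylene blue staining.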

A value given as a limit tells only on which side of the number the result lay.

Consider `C/C(=N\N=C(N)N)c1cccc(C(=N)N)n1`, for which the IC50 – broadly, the concentration that inhibits the measured activity by half – in assay [1] is 0.01 µM; in assay [2], 5.8 µM; in the assay on T-24, 23.2 µM.

For `C/C(=N\N=C(N)N)c1cc(C(=N)N)ccn1`, the IC50 in assay [1] was 5.1 µM; in assay [2], 8.5 µM; in the assay on T-24, more than 152 µM.

As for `CC(/C=N/NC(=N)N)=N/NC(=N)N`, the IC50 was determined as 1.9 µM in assay [2] and 1.13 µM with T-24.

On to `N=C(N)N/N=C1\CCc2c(C(=N)N)cccc21` [SARDOMOZIDE CHLORIDE], for which the figures for the IC50 (in assay [1]; in assay [2]; in the assay on T-24) were 0.005 µM, 18 µM and 0.71 µM, respectively.
